Measurements of several laboratories.
Protocols differ between the studies behind these lines.
Target: Misshapen-like kinase 1 (MINK1, Homo sapiens, UniProt Q8N4C8)

For `Cn1c(=O)n(-c2ccc(C(C)(C)C#N)cc2)c2c3cc(-c4cnc5ccccc5c4)ccc3ncc21`, the remaining activity was 75% (enzyme activity, inhibitor; 10 µM).
`CCN(CC)c1ccc(C2=NNC(=O)CC2C)cc1[N+](=O)[O-]` (stereo not shown) has a remaining activity of 102% (enzyme activity, inhibitor; 10 µM).
`COc1cc(Nc2cnc(C#N)c(O[C@H](C)CN(C)C)n2)ncc1-c1cnn(C)c1` gave a remaining activity of 90% (enzyme activity, inhibitor, radiometric; 1 µM).
The remaining activity of `Cc1ccc(C(=O)Nc2ccc(CN3CCN(C)CC3)c(C(F)(F)F)c2)cc1C#Cc1cnc2cccnn12` is reported as 45% (enzyme activity, inhibitor; 23.5 nM).
With `COc1ccc2c(c1)O[C@@H](c1ccc(OC)c(OC)c1)C[C@H]2NC(=O)C1(c2ccc3c(c2)OC(F)(F)O3)CC1` the remaining binding was 77% (cell-free assay, competition with immobilised ligand; 1 µM).
For `CC(C)(C)c1nc(-c2cccc(NS(=O)(=O)c3c(F)cccc3F)c2F)c(-c2ccnc(N)n2)s1`, the remaining activity was 100% (enzyme activity, inhibitor, radiometric; 1 µM).
For `CCCS(=O)(=O)Nc1ccc(F)c(C(=O)c2c[nH]c3ncc(-c4ccc(Cl)cc4)cc23)c1F`, the inhibition was under 20% (enzyme activity, inhibitor; 1 µM).
For `COc1cc2ncnc(Nc3ccc(Oc4ccccc4)c(C)c3C)c2cc1OC`, the inhibition was -1% (enzyme activity, inhibitor; 1 µM).
With `FC(F)c1nc2ccccc2n1-c1nc(N2CCOCC2)nc(N2CCOCC2)n1` the remaining activity was 102% (enzyme activity, inhibitor; 10 µM).
With `O=C1NC(=O)c2cc(Nc3ccc(F)cc3)c(Nc3ccc(F)cc3)cc21` the remaining signal was 99% (cell-free assay; 0.5 µM).
For `Cc1cc(NC(=O)c2cccc3cc(-c4cccc5[nH]nc(N)c45)ccc23)ccc1F`, the activity vs control was 110% (enzyme activity, inhibitor; 0.1 µM).
For `Cc1nc(C2CCN(C(=O)c3ccc(OC(F)(F)F)cc3N)CC2)c2ncc(N3CCN(C)CC3)cc2n1`, the remaining binding was 93% (cell-free assay, competition with immobilised ligand; 1 µM).
`CN1CC(Oc2cnc(C#N)cc2-c2ccn3nc(NC(=O)C4CC4)cc3c2)C1` gave an inhibition of 13% (enzyme activity, inhibitor; 1 µM).
With `FC(F)(F)Oc1cccc(-c2cnc3ccc(-c4ccncc4)nn23)c1` the activity vs control was 58% (enzyme activity, inhibitor, radiometric; 1 µM).
`C[C@@H]1CN(c2cc(-c3n[nH]c4ccc(OC5(C)CC5)cc34)ncn2)C[C@H](C)O1` has a remaining binding of 84% (cell-free assay, competition with immobilised ligand; 0.1 µM).
`COc1cc(-c2cc(-c3ccc(N4CCNCC4)cc3)cnc2N)cc(OC)c1OC` has an inhibition of 74% (enzyme activity, inhibitor; 0.1 µM).
`CCCOc1ccc(OC)c(F)c1C(=O)c1ccc(C(=O)N[C@@H]2CNC[C@H]2NC(=O)c2ccc3[nH]ncc3c2)cc1` has a remaining activity of 96% (enzyme activity, inhibitor; 10 µM).
For `CCS(=O)(=O)c1cc2cc(C[C@@](O)(CC(C)(C)c3ccc(F)cc3C(N)=O)C(F)(F)F)[nH]c2cn1`, the remaining binding was 79% (cell-free assay, competition with immobilised ligand; 1 µM).
`CN(C)C1CCN(CC#Cc2nn(C3CCCC3)c3nc(NCc4ccccc4)ncc23)C1` (stereo not shown) gave an inhibition of 17% (enzyme activity, inhibitor, FRET; 1 µM).
For `CCN(CC)CCNC(=O)c1c(C)[nH]c(/C=C2\C(=O)Nc3ccc(F)cc32)c1C`, the inhibition was 48% (enzyme activity, inhibitor; 0.3 µM).
`Cc1noc([C@H]2C[C@@H](c3ccc(C(F)(F)F)cc3)CN(C(=O)N3CCS(=O)(=O)C3)C2)n1` gave a remaining binding of 100% (cell-free assay, competition with immobilised ligand; 1 µM).
The remaining activity of `O=C(Nc1cnn(-c2csc(C(=O)NC3COC3)c2)c1)Nc1ccccc1Cl` is reported as 79.4% (enzyme activity, inhibitor; 5 µM).
The inhibition of `CC/C(=N\NC(=O)NCc1cccc(O)c1)c1ccc(O)c(C)c1O` is reported as -1% (enzyme activity, inhibitor; 0.1 µM).
For `N#CC1(c2ccccn2)CCN(Cc2cc(C(=O)N3CCCC3)c(=O)n3ccccc23)CC1`, the remaining binding was 89% (cell-free assay, competition with immobilised ligand; 1 µM).
The remaining signal of `COc1cc2c(Nc3ccc(Br)cc3F)ncnc2cc1OCC1CCN(C)CC1` is reported as 81.5% (cell-free assay; 0.5 µM).
`O=C(NCc1ncc(C(F)(F)F)cc1Cl)c1ccc2c(c1)C1(CCS(=O)(=O)CC1)[C@@H](C1CC1)N2S(=O)(=O)c1ccc(F)cc1` gave a remaining binding of 85% (cell-free assay, competition with immobilised ligand; 1 µM).
`Cc1ccc(NC(=O)c2ccc(C)c(C(F)(F)F)c2)cc1C#Cc1nn(C2CCC(O)CC2)c2ncnc(N)c12` (stereo not shown) has a remaining signal of 25% (cell-free assay; 10 µM).
With `CNC(=O)c1cc(Oc2ccc(NC(=O)Nc3ccc(Cl)c(C(F)(F)F)c3)cc2)ccn1` the inhibition was 75% (enzyme activity, inhibitor; 10 µM).
`N#CCCc1ccc2c(c1)-c1[nH]c3ccc([N+](=O)[O-])cc3c1CC(=O)N2` has a remaining signal of 29.9% (cell-free assay; 0.5 µM).
The remaining binding of `NS(=O)(=O)c1cc(NC(=O)Cc2ccccc2)ccc1Oc1cccc(Cl)c1` is reported as 90% (cell-free assay, competition with immobilised ligand; 1 µM).
For `Cc1ccc(Nc2nccc(N(C)c3ccc4c(C)n(C)nc4c3)n2)cc1S(N)(=O)=O`, the inhibition was 80% (enzyme activity, inhibitor; 10 µM).
